Assay results as given in ChEMBL document CHEMBL1128383, “Potent, orally active, competitive N-methyl-D-aspartate (NMDA) receptor antagonists are substrates for a neutral amino acid uptake system in Chinese hamster ovary cells” (J Med Chem, 1995).
Values belong to the compound of their own block, whether it stands above or below them.

Experiments:
Mus musculus [1] = experiment: Maximal electroshock (MES) results in mice by iv administration of 10 mg/kg expressed as number of animals protected by total 5 animals tested after 2 hr was reported; format: functional
In short: (§1)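 Adult male CF-1 mice (18–24 g) dosed iv, mg/kg. At 15 min, 1 h and 2 h after dosing, a 60 Hz sinusoidal current (50 mA base to peak, 0.2 s) is applied through corneal electrodes smeared with electrolyte jelly. Protection means no tonic hindlimb extension. Ataxia is scored by inverted screen. Data are expressed as animals affected per animals tested, 5 per group.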

Mus musculus [2] = experiment: Maximal electroshock (MES) results in mice by iv administration of 3 mg/kg expressed as number of animals protected by total 5 animals tested after 2 hr was reported; format: functional; in short: as §1
Glutamate NMDA receptor [3] = experiment: (§2) Inhibition of NMDA receptor binding affinity in rat brain synaptosomal membrane using [3H]glycine as radioligand; format: cell membranes
In short: (§3)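 Displacement of radioligand ([3H]glutamate, [3H]glycine or [3H]CGP 39653) from rat cortex synaptosomal membranes. IC50 values are means of at least two experiments, each run in triplicate.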

Glutamate NMDA receptor [4] = experiment: (§4) Inhibition of NMDA receptor binding affinity in rat brain synaptosomal membrane using [3H]glutamate as radioligand; format: cell membranes; in short: as §3
Mus musculus [5] = experiment: Maximal electroshock (MES) results in mice by iv administration of 3 mg/kg expressed as number of animals with ataxia total 5 animals tested after 2 hr was reported; format: functional; in short: as §1
Mus musculus [6] = experiment: Maximal electroshock (MES) results in mice by iv administration of 3 mg/kg expressed as number of animals with ataxia by total 5 animals tested after 1 hr was reported; format: functional; in short: as §1
Mus musculus [7] = experiment: Maximal electroshock (MES) results in mice by iv administration of 3 mg/kg expressed as number of animals protected by total 5 animals tested after 15 min was reported; format: functional; in short: as §1
Glutamate NMDA receptor [8] = experiment: Inhibition of receptor binding affinity in […] measured using LDH release
In short: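 Neuronal cell-culture excitotoxicity assay. Cell death is induced by a 5 min application of 100 μM NMDA and read out as lactate dehydrogenase release. The value is the compound concentration needed to prevent cell death.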

Mus musculus [9] = experiment: Maximal electroshock (MES) results in mice by iv administration of 10 mg/kg expressed as number of animals protected by total 5 animals tested after 15 min was reported; format: functional; in short: as §1
Mus musculus [10] = experiment: Maximal electroshock (MES) results in mice by iv administration of 10 mg/kg expressed as number of animals with ataxia total 5 animals tested after 1 hr was reported; format: functional; in short: as §1
Mus musculus [11] = experiment: Maximal electroshock (MES) results in mice by iv administration of 10 mg/kg expressed as number of animals with ataxia total 5 animals tested after 2 hr was reported; format: functional; in short: as §1
Mus musculus [12] = experiment: Maximal electroshock (MES) results in mice by iv administration of 3 mg/kg expressed as number of animals protected by total 5 animals tested after 1 hr was reported; format: functional; in short: as §1
Mus musculus [13] = experiment: Maximal electroshock (MES) results in mice by iv administration of 3 mg/kg expressed as number of animals with ataxia by total 5 animals tested after 15 min was reported; format: functional; in short: as §1
Mus musculus [14] = experiment: Maximal electroshock (MES) results in mice by iv administration of 10 mg/kg expressed as number of animals protected by total 5 animals tested after 1 hr was reported; format: functional; in short: as §1
Glutamate NMDA receptor [15] = experiment: (§5) Inhibition of receptor binding affinity in rat brain synaptosomal membrane was determined by [3H]-CGP- 39653 as radioligand; format: cell membranes; in short: as §3
Mus musculus [16] = experiment: Maximal electroshock (MES) results in mice by iv administration of 10 mg/kg expressed as number of animals with ataxia total 5 animals tested after 15 min was reported; format: functional; in short: as §1
Mus musculus [17] = experiment: Maximal electroshock (MES) results in mice by iv administration of 10 mg/kg expressed as number of animals ataxia by total 5 animals tested after 1 hr was reported; format: functional; in short: as §1
Mus musculus [18] = experiment: Maximal electroshock (MES) results in mice by iv administration of 10 mg/kg expressed as number of animals ataxia by total 5 animals tested after 15 min was reported; format: functional; in short: as §1
Mus musculus [19] = experiment: Maximal electroshock (MES) results in mice by iv administration of 10 mg/kg expressed as number of animals ataxia by total 5 animals tested after 2 hr was reported; format: functional; in short: as §1
[20] = target: T1, Glutamate NMDA receptor (Rattus norvegicus) (UniProt P35439+Q00959+Q00960+Q00961+Q62645+Q8VHN2+Q9R1M7); experiment: as §2; format: cell membranes; conditions: concentration not given here; in short: as §3
[21] = target: T1, Glutamate NMDA receptor (Rattus norvegicus); experiment: as §4; format: cell membranes; conditions: concentration not given here; in short: as §3
[22] = target: T1, Glutamate NMDA receptor (Rattus norvegicus); experiment: as §5; format: cell membranes; conditions: concentration not given here; in short: as §3
Glutamate NMDA receptor [23] = experiment: Inhibition of NMDA receptor binding affinity in rat brain synaptosomal membrane was determined by [3H]-CGP- 39653 as radioligand; format: cell membranes
In short: (§6)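 Displacement of the named radioligand from rat cortex synaptosomal membranes, following previously reported procedures. IC50 values are means of at least two experiments, each run in triplicate.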

[24] = Therapeutic index(TI) expressed as ratio of ataxia ED50 to the MES ED50 was determined; conditions: read-out: TI
Glutamate NMDA receptor [25] = experiment: Inhibition of NMDA receptor binding affinity in rat brain synaptosomal membrane by using [3H]glycine as radioligand; format: cell membranes; in short: as §6
Mus musculus [26] = experiment: Maximal electroshock (MES) results in mice by iv administration of 10 mg/kg expressed as number of animals ataxia by number of animals tested after 1 hr was reported; format: functional; in short: as §1
Mus musculus [27] = experiment: Maximal electroshock (MES) results in mice by iv administration of 30 mg/kg expressed as number of animals protected by total 5 animals tested after 2 hr was reported; format: functional; in short: as §1
Mus musculus [28] = experiment: Maximal electroshock (MES) results in mice by iv administration of 10 mg/kg expressed as number of animals protected by number of animals tested after 1 hr was reported; format: functional; in short: as §1
Mus musculus [29] = experiment: Maximal electroshock (MES) results in mice by iv administration of 10 mg/kg expressed as number of animals ataxia by number of animals tested after 15 min was reported; format: functional; in short: as §1
Mus musculus [30] = experiment: Maximal electroshock (MES) results in mice by iv administration of 30 mg/kg expressed as number of animals protected by total 5 animals tested after 1 hr was reported; format: functional; in short: as §1
Mus musculus [31] = experiment: Maximal electroshock (MES) results in mice by iv administration of 30 mg/kg expressed as number of animals protected by total 5 animals tested after 15 min was reported; format: functional; in short: as §1
Mus musculus [32] = experiment: Maximal electroshock (MES) results in mice by iv administration of 30 mg/kg expressed as number of animals ataxia by total 5 animals tested after 15 min was reported; format: functional; in short: as §1
Mus musculus [33] = experiment: Maximal electroshock (MES) results in mice by iv administration of 30 mg/kg expressed as number of animals ataxia by total 5 animals tested after 1 hr was reported; format: functional; in short: as §1
Mus musculus [34] = experiment: Maximal electroshock (MES) results in mice by iv administration of 10 mg/kg expressed as number of animals protected by number of animals tested after 15 min was reported; format: functional; in short: as §1
Mus musculus [35] = experiment: Maximal electroshock (MES) results in mice by iv administration of 30 mg/kg expressed as number of animals ataxia by total 5 animals tested after 2 hr was reported; format: functional; in short: as §1

- IC50 (Glutamate NMDA receptor [3]): 224000 nM
- IC50 (Glutamate NMDA receptor [4]): 130 nM
- IC50 (Glutamate NMDA receptor [8]): 1000 nM
- IC50 (Glutamate NMDA receptor [15]): 88 nM
Structure (SMILES): N[C@@H](Cc1cc(CP(=O)(O)O)cc(-c2ccccc2)c1)C(=O)O
- Protected (Mus musculus [1]): 3
- Protected (Mus musculus [2]): 1
- Ataxia (Mus musculus [5]): 0
- Ataxia (Mus musculus [6]): 0
- Protected (Mus musculus [7]): 1
- Protected (Mus musculus [9]): 5
- Ataxia (Mus musculus [10]): 1
- Ataxia (Mus musculus [11]): 0
- Protected (Mus musculus [12]): 0
- Ataxia (Mus musculus [13]): 0
- Protected (Mus musculus [14]): 4
- Ataxia (Mus musculus [16]): 0

- IC50 (Glutamate NMDA receptor [3]): > 200000 nM
- IC50 (Glutamate NMDA receptor [4]): 13500 nM
- IC50 (Glutamate NMDA receptor [15]): 5210 nM
Structure (SMILES): N[C@H](Cc1cc(CP(=O)(O)O)cc(-c2ccccc2)c1)C(=O)O
- Protected (Mus musculus [1]): 0
- Ataxia (Mus musculus [17]): 0
- Ataxia (Mus musculus [18]): 0
- Ataxia (Mus musculus [19]): 0
- Protected (Mus musculus [9]): 0
- Protected (Mus musculus [14]): 0

- inhibition [20]: 52%
- inhibition [21]: 58%
- inhibition [22]: 52%
Structure (SMILES): N[C@@H](Cc1cccc(-c2ccccc2)c1)C(=O)O

- IC50 (Glutamate NMDA receptor [3]): 11500 nM
- IC50 (Glutamate NMDA receptor [4]): 2300 nM
- IC50 (Glutamate NMDA receptor [15]): 1080 nM
Structure (SMILES): N[C@@H](Cc1cc(-c2ccccc2)cc(CP(=O)(O)O)c1[N+](=O)[O-])C(=O)O

- IC50 (Glutamate NMDA receptor [4]): 837 nM
- IC50 (Glutamate NMDA receptor [23]): 148 nM
- IC50 (Glutamate NMDA receptor [25]): > 200000 nM
Structure (SMILES): O=C(O)C1CN(CCCP(=O)(O)O)CCN1 (centres undefined)
- selectivity ratio [24]: 2.21

- IC50 (Glutamate NMDA receptor [4]): 320 nM
- IC50 (Glutamate NMDA receptor [15]): 250 nM
Structure (SMILES): N[C@H](Cc1cc(CP(=O)(O)O)cc(-c2cccc3ccccc23)c1)C(=O)O
- Protected (Mus musculus [1]): 1
- Ataxia (Mus musculus [26]): 0
- Protected (Mus musculus [27]): 5
- Protected (Mus musculus [28]): 0
- Ataxia (Mus musculus [29]): 0
- Ataxia (Mus musculus [19]): 0
- Protected (Mus musculus [30]): 3
- Protected (Mus musculus [31]): 3
- Ataxia (Mus musculus [32]): 1
- Ataxia (Mus musculus [33]): 0
- Protected (Mus musculus [34]): 0
- Ataxia (Mus musculus [35]): 0
